B1: tRNA (parent)
chain: CUCUCGGUAGCCAAGUUGGUUUAAGGCGCAAGACUUUAAUUUAUCACUACGAAAUCUUGAGAUCGGGCGUUCGACUCGCCCCCGGGAGAUUUUUUCCUCGAGCAA

This sample holds only a part of the variants without activity. Bounds are passed on as bounds.

The variants in this series derive from B1. Kind of series: nonsense suppression (GFP-seq) (ratio to wild type); higher = more function; SUP4oc tRNA, yeast GFP reporter sort-seq. The method, boiled down: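 Nonsense suppression (GFPSEQ) is the median GFP/RFP ratio of each sorting bin, weighted by the variant's estimated share of cells in that bin and expressed relative to the unmutated parent tRNA. Yeast strains carried genome-integrated variants of an ochre-suppressor tRNA from a library with ~3% random mutations, plus a galactose-driven GFP ochre reporter and RFP, and were grown in raffinose/galactose medium containing 80 mg/L adenine. Cells were sorted into GFP/RFP bins, each bin was Illumina-sequenced (phred ≥30), and variants were kept only with ≥100 reads and ≥30 cells.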
For CUCUCGGAAGCCAAGUUGGUUUAAAGCGCAAGACUUUAAUUUAUCACUACGAAAUCUUGAGAUCGGGCGUUCGACUCGCCCCCGGGAGAUUUUUUCCUCGAGCAA [U8A G25A], the nonsense suppression was no more than 0.026.

CUCUCGGCAGCCAAGUUGGAUUAAGGCGCAAGACUUUAAUUUAUCACUACGAAAUCUUGAGAUCGGGCGUUCGACUCGCCCCCGGGAGAUUUUUUCCUCGAGCAA [U8C U20A]: the nonsense suppression came out at 0.0281.

As to CUCUCGGGAGCCGAGUUGGUUUAAGGCGCAAGACUUUAAUUUAUCACUACGAAAUCUUGACAUCGGGGGUUCGACUCGCCCGCGGGAGAUUUUUUCCUCGAGCAA [U8G A13G G61C C68G C82G], the nonsense suppression is no more than 0.026.

For CUCUCGGAAGCCAAGUUGGUUUAAGGCGCAAGACUUUAAUUUAUCACUACGAAAUCCUGAGAUCGGGCGUUCGACUCGCCCCCGGGAGAUUUUUUCCUCGAGCAA [U8A U57C], the nonsense suppression was no more than 0.026.

As to CUCUCGGGAGCCAAGUUGGUUUAAGGCGCAAGACUUUAAUUUAUCACUACGAAAUCUUGGGAUCGGGCGUUCGACUCGCCCCCGGGAGAUUUUUUCCUCGAGCAA [U8G A60G], the nonsense suppression is no more than 0.026.

For the variant CUCUCGGCAGCCAAGUUGGUUUAAGGCGCAAGACUUUAAUUUAUCACUACGAAAUCUUGAGAUCGGGCGGUCGCCUCGCCCCCCGGAGAUUUUUUCCUCGAGCAA [U8C U70G A74C G84C], the nonsense suppression came out at 0.0541.

Consider CUCUCGGAAGCCAAGUUGGUUUAAGGCGCAAGACUUUAAUUUAUCACUACGAAAUCCUGAGAUCGGGCGUUCGCCUCUCCCCCGUGUGAUUUUUUCCUCGAGCAA [U8A U57C A74C G78U G85U A87U], for which the nonsense suppression was no more than 0.026.

In the case of CUCUCGGAAGCCAAGUUGGUUUAACGCGCAAGACUUUAAUUUAUCACUACGAAAUCUUGAGAUCGGGCGAUCGACUCGCCCCCGGGAGAUUUUUUCCUCGAGCAA [U8A G25C U70A], the nonsense suppression was no more than 0.026.

As to CUCUCGGCAGCCACGUUGGUUUAAGGCGCAAGAUUUUAAUUUAUCACUACGAAAUCUUGAGAUCGGGCGUUCGACUCGCCCCCGGGAGAUUUUUUCCUCGAGCAA [U8C A14C C34U], the nonsense suppression is no more than 0.026.

Regarding CUCUCGGCAGCCAAGUUGGUUUAAGGCCCAAGACUUUAAUUUAUCACUACGAAAUCUUGAGAUCGGGCGUUCGACUCGCCCCCGGGAGAUUUUUUCCUCGAGCAA [U8C G28C], the nonsense suppression turned out to be 0.0327.

As for CUCUCGGAAGCCAAGUUGGUUUAAGGCGCAAGACUUUAAUUUAUCACUACGAAAUCUUGCGAUCGGGCGUUCUACUCGCCCCCGGGCGAUUUUUUCCUCGAGCAA [U8A A60C G73U A87C], the nonsense suppression was no more than 0.026.

In the case of CUCUCGGCAGCCAAGUUGGUUUAAGGCGCAAGACUUUAAUUUAUCACUACGAAAUCUUGAGAACGGGCGUUCGACUCGCCCCCGGGAGAUUUUUUCCUCGAGCAA [U8C U63A], the nonsense suppression amounted to 0.0619.

As for CUCUCGGAAGCCAAGUUGCUUUAAGGCGCAAGACUUUAAUUUAUCACUACGAAAUCUUGGGAUCGGGCGUUCGACUCGCCCCCGGGAGAUUUUUUCCUCGAGCAA [U8A G19C A60G], the nonsense suppression was no more than 0.026.

For the variant CUCUCGGCAGCAAAGUUGGUUUAAGGCGCAAGACUUUAAUUUAUCACUACGAAAUCUUGAGAUCGGGAGUUUGACUCGCCCCCGGGAGAUUUUUUCCUCGAGCAA [U8C C12A C68A C72U], the nonsense suppression is no more than 0.026.

As to CUCUCGGGAGCCCAGUUGGUUUAAGGCCCAAGACUUUAAUUUAUCACUACGAAAUCUUGAGAUUGGGCGAUUGACUCGCCCCCUGGAGAUUUUUUCCUCGAGCAA [U8G A13C G28C C64U U70A C72U G84U], the nonsense suppression is no more than 0.026.

For CUCUCGGCAGCCAAGUUGGUUUAUGGCGCAAGACUUUAAUUUAUCACUACGAAAUCUUGAGAUCGGGCGUCCGACUCGCCCCCGGGAGAUUUUUUCCUCGAGCAA [U8C A24U U71C], the nonsense suppression was no more than 0.026.

On to CUCUCGGCAGCCAAGUUGGUUUAAGGCGCAAGACUUUAAUUUAUCACUACGAAAUCUUGAGAUCGGGCGUUCGACUCGCCCCCGUGAGAUUUUUUCCUCGAGCAA [U8C G85U], for which the nonsense suppression was found to be 0.0537.

In the case of CUCUCGGGUGACAAGUUGGUUUAAGUCGCAAGACUUUAAUUUAUCACUACGAAAUCUUGAGAUCGGGCGUUCGACUCGCCCCCGGGAGAUUUUUUCCUCGAGCAA [U8G A9U C11A G26U], the nonsense suppression is no more than 0.026.

With CUCUCGGCAGCCAAGUUGGUUUAAGGCGCAAGACUUUAAUUUAUCACUACGAAAUCUUGAGAUCGGGCGUUCGACUCGCCCCCUGGAGAUUUUUUCCUCGAGCAA [U8C G84U], the nonsense suppression is no more than 0.026.

As for CUCUCGGAAGCCAUGUUGGAUUAAGGCGCAAGACUUUAAUUUAUCACUACGAAAUCUUGAGAUCGGGCGUUCGCCUCGCCCCCGGGAGAUUUUUUCCUCGAGCAA [U8A A14U U20A A74C], the nonsense suppression was no more than 0.026.

For the variant CUCUCGGGAGCCAAGUUGGUUUAAGGCGGAAGACUUUAAUUUAUCACUACGAAAUCUUGAGAUCGGGCGUUCGACUCGCCCCCAGGAGAUUUUUUCCUCGAGCAA [U8G C29G G84A], the nonsense suppression is no more than 0.026.

On to CUCUCGGCUGCCAAGUUGGUUUAAGGCGCAAGACUUUAAUUUAUCACUACGAAUUCUUGAGAUCGGGCGUUCGACUCGCCCCCGGGAGAUUUUUUCCUCGAGCAA [U8C A9U A54U], for which the nonsense suppression is no more than 0.026.

For the variant CUCUCGGAAGCCAAGUUGGUUUAAGGCGCAAGACUUUAAUUUAUCACUACGAAAUCCUGAGAUCGGGCGUUCGACUCGCCCCCGUGAGAUUUUUUCCUCGAGCAA [U8A U57C G85U], the nonsense suppression is no more than 0.026.

As for CUCUCGGAAGCCAAGUUGGUUUAAGGCGCAAGACUUUAAUUUAUCACUACGAAUUCUUGAGAUCGGGCGUUCGACCCGCCCCCGGGCGAUUUUUUCCUCGAGCAA [U8A A54U U76C A87C], the nonsense suppression is no more than 0.026.

As for CUCUCGGGAGCCAAGUUGGUUUAAGGUGCAAGACUUUAAUUUAUCACUACGAAAUCUUGAGAUCGGGCGUUCGACUCGCCCCCGGGAGAUUUUUUCCUCGAGCAA [U8G C27U], the nonsense suppression was no more than 0.026.

On to CUCUCGGAAGCCAAGUUGGUUUAAGGCGCAAGACUUUAAUUUAUCACUACGAAAGCUUGAGAUCGGGCGUUCGACUCGCCGCCGGGAGAUUUUUUCCUCGAGCAA [U8A U55G C81G], for which the nonsense suppression was no more than 0.026.

CUCUCGGCAGCCAAGUUUGUUAAAGGCGCAAGACGUUAAUUUAUCACUACGAAAUCUUGAGAUCGGGCGUACGACUCGCGCCCGGGAGAUUUUUUCCUCGAGCAA [U8C G18U U22A U35G U71A C80G]: the nonsense suppression is no more than 0.026.

These data come from the RNAGym collection of RNA variant scans (doi:10.1101/gad.245936.114).
